High-throughput results (PubChem)
An excerpt weighted towards active compounds, which were near 1.6% of everything screened.
T cell HTS: T cell immune modulators affecting CD8 T cell-vesicle binding; 330,000 tested, 0.068% active; response (vesicle binding), % at 7 µM; AID 2052; 2C CD8+ T cell-vesicle binding, flow cytometry; stronger effect = lower value;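 active = response, share of CD8 T cells binding vesicles, and their 90th percentile fluorescence all below set limits, cut at about 80% in these data, passing the limit was not always enough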;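 note: values below 100% mean blocked vesicle binding to the CD8+ T cells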
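Benchmarks: naked versus QL9-loaded vesicles / Assay system: purified 2C TCR transgenic mouse naive CD8+ T cells / Technique: high-throughput flow cytometry with anti-B7-1 and anti-CD8 staining / Timing: Cell–vesicle co-incubation 1.5 h at 37 °C, staining 20 min on ice / Read-out: percent CD8+ FL2 mean versus row control / Probe or stimulus: QL9-loaded Drosophila micro-vesicles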
Arr AP2 block: human beta-arrestin and AP2 interaction inhibition; FITC-arrestin peptide / GST-AP2 beads, flow cytometry; AP2 beta2 appendage carries R879A mutation; inhibition, % at 10 µM; 340,000 tested, 0.31% active;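 active = inhibition above a set limit, near 3 SD of compounds lacking own fluorescence, cut at about 54% in these data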;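 note: plate controls were DMSO wells for no effect and 5 µM unlabelled arrestin peptide for full effect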
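System: GST-AP2 R879A glutathione beads. Medium: PBS with 0.05% Tween 20 and 0.1% BSA. Also added: FITC-arrestin peptide, 50 nM. Incubation: 12 min plus 1 h, RT. Measured by: high-throughput flow cytometry of beads, ex 488, em 535 nm. Evaluation: percent drop in bead-associated FITC signal.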
HDAC3 inhib: blocks human histone deacetylase 3 | O15379 | recombinant HDAC3, fluorogenic peptide/trypsin coupled, fluorescence | inhibition, % at 8.3 µM | 320,000 tested, 0.15% active; in the data active = inhibition above about 26%, passing the limit was not always enough
LANA-H2A inh: blocks KSHV LANA binding to histone H2A/H2B; cell-free LANA-H2A/H2B peptide, fluorescence polarization; inhibition, % (concentration not given with the values); AID 2629; 320,000 tested, 0.6% active; Q9QR71; in the data active = inhibition mostly above about 10%, no sharp cut-off; inactive = mostly below about 6.7%
Pemphigus Ab inh: blocks pemphigus antibody binding to human desmoglein-3; binding (percent of control), % at 10 µM; P32926; 310,000 tested, 0.48% active; DSG3-coupled beads, scFv-anti-DSG3-GFP binding, flow cytometry; stronger effect = lower value; AID 588358;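 active = binding more than 3 SD below its plate's average and above zero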;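 note: hits lower antibody fragment binding to DSG3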
JMJD2C inh: blocks human GASC-1 demethylase activity; Q9H3R0; GST-JMJD2C(1-420) H3K9me3 demethylation, DELFIA europium; inhibition, % at 2.35 µM; 330,000 tested, 0.069% active; AID 2099;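 active = more than half of a compound's replicate wells show inhibition beyond 50%, single wells judged on their own value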;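 note: signal counts dimethyl H3K9 product captured on neutravidin plate; 0% = median of DMSO wells and 100% = 0.3 times that DMSO median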
Target sequence (Q9H3R0 1-420 limits assumed): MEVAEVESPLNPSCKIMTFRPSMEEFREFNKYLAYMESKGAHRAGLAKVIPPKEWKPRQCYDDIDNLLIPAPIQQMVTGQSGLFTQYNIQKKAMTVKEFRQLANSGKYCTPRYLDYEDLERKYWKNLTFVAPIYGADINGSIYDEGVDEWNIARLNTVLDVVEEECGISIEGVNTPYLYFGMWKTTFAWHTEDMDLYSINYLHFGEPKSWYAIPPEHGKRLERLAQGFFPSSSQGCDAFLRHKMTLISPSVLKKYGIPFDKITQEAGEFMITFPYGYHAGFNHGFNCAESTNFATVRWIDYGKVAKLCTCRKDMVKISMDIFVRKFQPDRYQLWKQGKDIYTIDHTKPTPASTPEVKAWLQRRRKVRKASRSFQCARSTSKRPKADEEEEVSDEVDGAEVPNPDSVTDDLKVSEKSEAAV
An asterisk follows results filed as active; i = inactive; u = inconclusive; x = no result given; + = active, no number; ! = a repeat was not active.

SMILES | T cell HTS | Arr AP2 block | HDAC3 inhib | LANA-H2A inh | Pemphigus Ab inh | JMJD2C inh
CCOc1cc(CN2CCN(c3ncccn3)CC2)ccc1OC | 172 | 33 | 0 | 2 | 84* | 2
Cc1ccc2c(c1)nnn2C1CCN(S(=O)(=O)c2ccc(C(=O)O)cc2)CC1 | 120 | 7 | 0 | 126* | 115 | -2
O=[N+]([O-])c1cccc(S(=O)(=O)Nc2ccc3cn[nH]c3c2)c1 | 698 | 5 | 1 | 4 | 103 | 5
Cn1c(=O)c2ccccc2n2c(CCl)nnc12 | 380 | -13 | -7 | 1 | 27* | 6
O=C(CSC1=NCCS1)N1CCN(c2ccc(Cl)cc2)CC1 | 609 | 2 | -4 | 3 | 102 | 5
COc1ccccc1NC(=O)/C=C/c1ccc2c(c1)OCO2 | 366 | 45 | 4 | 5 | 101 | 3
C=CC[C@H](CC(=O)N(CCO)Cc1ccccc1)C(=O)N[C@@H](COC(=O)[C@@H](CC=C)CC(=O)OC(C)(C)C)Cc1c[nH]c2ccccc12 | 369 | -5 | 40* | -13 | 104 | x
COc1ccc2[nH]c3c(c2c1)CCN1C(=O)C(CC(=O)NC(C)(C)C)C[C@H](C(=O)N2CCCCC2)[C@@]31C (stereo partly drawn) | x | 15 | x | x | 104 | x
COc1ncnc2c1ncn2CCCNCc1ccc(C)o1 | x | x | x | x | 98 | x
Cc1ccc(CN2C(=O)CCC2C(=O)NCc2cccnc2)cc1 (stereo not drawn) | 102 | 11 | -2 | 18* | x | -2
COC1OC(COCc2ccccc2)C(N)C(OCc2ccccc2)C1OCc1ccccc1 (stereo not drawn) | x | 2 | x | x | 89 | x
CC(SC1=Nc2ccccc2C2CC=NN12)C(=O)NC1(C#N)CCCCC1 (stereo not drawn) | i | -5 | 0 | -4 | 106 | -1
COc1cccc(C2SCC(=O)N2c2ccc(Br)cc2)c1OC (stereo not drawn) | 850 | 2 | 1 | 5 | 101 | 3
Cc1nnc2n(c1=O)N=C(c1ccc(Cl)cc1)CS2 | 160 | 18 | 59* | -4 | 113 | -6
O=C(NCc1ccncc1)C1CCN(S(=O)(=O)Cc2ccccc2)CC1 | 638 | 5 | 0 | -2 | 99 | -7
CC(C)C(NC(=O)c1c(F)cccc1F)C(=O)NCc1ccc(S(=O)(=O)N2CCOCC2)cc1 (stereo not drawn) | 136 | -7 | 0 | 4 | u | 3
CCN1C(=O)c2cccc3c(S(=O)(=O)N(C(C)=O)c4ccc(OC(C)=O)cc4)ccc1c23 | 180 | -18 | -2 | 5 | 102 | -1
O=S(=O)(Nc1ccc(S(=O)(=O)Nc2nccs2)cc1)c1ccc(Br)cc1 | 276 | 5 | 43* | -5 | x | -14
Nc1ccc2nc(SCC(=O)c3ccccc3)sc2c1 | 252 | -8 | 1 | 4 | 92* | -8
CC1CN2C(c3ccc(Cl)cc3)=CSC2=N1 (stereo not drawn) | 224 | 46 | 2 | 2 | 102 | -7
CCNc1nc(NCC)nc(N(C)/N=C/c2ccco2)n1 | 195 | -6 | 6 | 1 | 98 | 36
COc1ccc(NC(=O)CN(C)C(=O)Cc2ccc(-c3ccccc3)cc2)cc1 | 464 | 15 | -3 | 2 | 92 | 2
Cc1cc(N2CC(C)OC(C)C2)nc(C(C)C)n1 (stereo not drawn) | 122 | 12 | -3 | + | x | 6
COc1cc(/C=N/N2CCN(C3c4ccccc4-c4ccccc43)CC2)ccc1O | 204 | -1 | 5 | 26* | 99 | -3
CCC1(C(=O)NC(=Nc2ccccc2)Nc2ccccc2)CCOC1=O (stereo not drawn) | x | 1 | x | x | 110 | x
SMILES | T cell HTS | Arr AP2 block | HDAC3 inhib | LANA-H2A inh | Pemphigus Ab inh | JMJD2C inh
Cc1ccccc1C(=O)Nc1ccccc1N1CCCCC1 | 232 | 1 | 11 | -3 | 105 | 4
O=C(Nc1ccc(Oc2ccccc2)cc1)c1ccc(Cn2c(=O)[nH]c3ccsc3c2=O)cc1 | 609 | 9 | 1 | -1 | 51* | 9
COc1ccc(OC)c(/C=C2\N=C(c3ccccc3)OC2=O)c1 | 307 | -4 | -2 | 42* | 144 | -2
NS(=O)(=O)c1ccc(N/N=C/c2ccc(O)cc2O)c([N+](=O)[O-])c1 | 91 | 44 | -1 | -3 | 81 | -2
COc1ccc(NC2CCCN(C(=O)c3c(C)noc3C)C2)cc1 (stereo not drawn) | 281 | 23 | 10 | 3 | 109 | -17
COc1ccc(CC(=O)N2CCC3(CC2)NCCc2[nH]cnc23)cc1 | 277 | -4 | -10 | -2 | x | 7
NS(=O)(=O)c1ccc(-c2ccc(/C=N/NC(=O)c3ccc([N+](=O)[O-])cc3)o2)cc1 | 314 | 9 | 0 | 0 | 75* | -15
C[c-]1[c-](C)[c-](C)[c-](C)[c-]1C.[Fe].c1cc2nccc(N3CCCC3)[c-]2c1 (stereo not drawn) | 207 | 6 | 29*! | -1 | 80*! | 10
CCOC(=O)c1ccccc1-n1nnnc1C | 338 | 21 | -1 | 0 | 114 | -2
COC(=O)C(Cc1ccccc1)NC(=O)COc1ccc(C(C)(C)C)cc1 (stereo not drawn) | 227 | -6 | 14 | 0 | 107 | 61*
CC(=O)Nc1ccc(C(=O)CSc2nc3ccccc3n2CC(=O)N2CCCC2)cc1 | 356 | 25 | 67* | -2 | 94 | 77
CC(=O)Nc1cccc(C2=CC(c3ccco3)n3ncnc3N2)c1 (stereo not drawn) | 176 | x | 5 | 30* | x | -6
C=CCC[C@@H](Cc1ccc(F)cc1)C(=O)OC[C@@H](NC(=O)[C@@H](CC=C)CC(=O)N(CCO)Cc1ccccc1)c1ccccc1 | 487 | -2 | 38* | 3 | 104 | 4
CCN(C[C@H]1N[C@@](C)(C(=O)OC)[C@H]2C(=O)N(C)C(=O)[C@@H]12)C(=O)Nc1ccc(C)cc1 | 274 | 0 | -4 | -1 | 103 | 52*
O=C(O)c1cc2ccccc2c(N=Nc2cccnc2)c1O | 678 | 16 | 1 | -5 | 65 | 5
Cc1ccc(/C=C2\SC(=S)N(CC3CCCO3)C2=O)o1 (stereo not drawn) | 598 | 2 | 6 | -1 | x | 22
O=C(O)C1Nc2c(C(=O)N3CCOCC3)cccc2C2C=CCC12 (stereo not drawn) | 232 | 27 | -3 | 0 | 86 | -3
O=C(CCN1C(=O)/C(=C/c2cccs2)SC1=S)N1CCCCC1 | 231 | 3 | -2 | 24* | 75 | 2
COc1ccc(Cl)cc1C(=O)NNC(=O)c1cccc([N+](=O)[O-])c1 | 186 | 30 | -4 | 156* | 94 | 5
Cc1nc(SCc2nc3c([N+](=O)[O-])cccc3[nH]2)c2oc3ccccc3c2n1 | 284 | -1 | -10 | -3 | 32* | 2
